Bioassay records from PubChem BioAssay.
A selection: hits, their analogues and other compounds. The true share with any hit is near 9.8%.
PMI act hi M6P: increases human PMI activity with near-saturating mannose 6-phosphate | activation factor at 20 µM | AID 1216 | 190,000 tested, 0.34% active | coupled PMI enzyme assay, resazurin fluorescence, 20 min; stronger effect = higher value; 1 = untreated enzyme, 0 = substrate-free blank;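 active means activation factor of 2 or more at 20 µM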
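Material: human phosphomannose isomerase with PGI, G6PDH, diaphorase coupling enzymes; amount: PMI at 15 ng/mL final; also added: Mannose-6-phosphate 1.0 mM (near-saturating) plus 0.22 mM NADP+; incubation: enzyme reaction with compound 20 min at room temperature; signal: resorufin fluorescence (Ex 544/Em 590 nm) from resazurin via diaphorase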
WT yeast gro inh: growth inhibition of WT yeast, mitochondrial fusion screen; mitochondrial fusion phenotypic screen, WT strain; AID 1362; 190,000 tested, 2.1% active; inhibition, % at 10 µM; in the data active means inhibition above about 58%; tested in S. cerevisiae
L major viab: inhibitors of Leishmania major promastigote growth; 200,000 tested, 9% active; Leishmania major promastigotes, resazurin fluorescence viability; inhibition, % at 10 µM; in the data active means inhibition above about 50%;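 further: promastigotes grown with compound for 44 hours at 28 °C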
Rad51 HR inh: Rad51 (human) homologous recombination inhibition; 200,000 tested, 0.085% active; inhibition, % at 10 µM; Q06609; hRad51 DNA strand exchange, fluorescence dequenching; AID 1385;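 active means inhibition above 40% at the single screening dose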
Target sequence (Q06609 whole entry, looked up): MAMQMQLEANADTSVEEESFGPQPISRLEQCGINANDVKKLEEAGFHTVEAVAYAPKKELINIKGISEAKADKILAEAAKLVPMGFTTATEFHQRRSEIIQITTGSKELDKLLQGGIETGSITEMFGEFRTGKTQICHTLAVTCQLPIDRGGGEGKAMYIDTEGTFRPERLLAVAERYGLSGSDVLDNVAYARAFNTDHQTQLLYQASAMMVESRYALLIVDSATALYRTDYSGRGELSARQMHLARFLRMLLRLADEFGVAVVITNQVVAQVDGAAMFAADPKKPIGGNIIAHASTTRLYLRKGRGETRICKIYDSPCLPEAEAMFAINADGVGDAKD
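material = hRad51 filaments on single-stranded DNA | timing = filaments 15 min 37 °C, then compound 30 min | signal = FRET fluorescence dequenching, excitation 485 nm, emission 520 nm | benchmarks = control wells and blank wells on each plate | evaluation = percent inhibition relative to plate controls and blanks | compound = 10 µM final, single point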
Calpain2 inh: calpain II (pig) inhibition. 220,000 tested, 0.37% active. purified calpain II, fluorogenic peptide substrate, 30 min. inhibition, % at 16 µM. AID 1236;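 active means inhibition above about 50%, limit read from the data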
PMI act: increases human mannose-6-phosphate isomerase activity. P34949. AID 1214. purified human PMI, coupled resazurin fluorescence, 20 min; stronger effect = higher value; 1 = vehicle control, 0 substrate-free wells. activation factor at 20 µM. 190,000 tested, 0.005% active;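 active means activation factor of 2 or more at 20 µM, relative to plate controls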
A number is an active result; i = inactive; nt = not tested or not shown.

SMILES | PMI act hi M6P | WT yeast gro inh | L major viab | Rad51 HR inh | Calpain2 inh | PMI act
O=C(CSc1ccccc1)NCc1ccccn1 | i | i | i | i | i | i
Clc1ccc(CO/N=C/c2cccs2)cc1 | nt | nt | nt | i | i | nt
CCOC(=O)c1c(C)[nH]c(C)c1C(=O)COC(=O)/C=C/c1ccc(Cl)cc1 | i | 74 | i | i | i | i
N#CC(c1ccncc1)(c1ncc(C(F)(F)F)cc1Cl)N1CCOCC1 (stereo not drawn) | i | i | i | i | 69 | i
Cc1ccc(OCC(=O)N2CCCCC2)c(Br)c1 | i | i | i | i | i | i
CC1CC(C)CN(C(=O)c2ccc(N3CC4CC(C3)c3cccc(=O)n3C4)c([N+](=O)[O-])c2)C1 (stereo not drawn) | i | i | 56.3 | i | i | i
Brc1ccc2c(c1)OCCOCCOc1cc(Br)ccc1OCCOCCOCCO2 | i | 80 | 101 | i | i | i
O=S(=O)(Nc1ccc(N=Nc2ccccc2)cc1)c1ccccc1 | i | i | i | i | i | i
COc1cccc(-c2nc3ccccc3s2)c1 | i | i | i | i | i | i
O=C(CN1CCN(c2ccccc2)CC1)Nc1cccc([N+](=O)[O-])c1 | i | i | i | i | i | i
CN(C)CCNC(=O)c1ccc(Sc2ccc(Br)cc2)c([N+](=O)[O-])c1 | i | i | 100 | i | i | i
CCOC(=O)/C(=C\c1cccc(O)c1)c1nc2sc(C)c(C)c2c(=O)[nH]1 | i | i | 99.5 | i | i | i
Cc1ccc(S(=O)(=O)c2nnn3c2nc(N2CCCCC2)c2ccccc23)cc1 | i | i | 61.8 | i | i | i
Cc1nc(N2N=C3/C(=C/c4ccc(F)cc4)CCCC3C2c2ccc(F)cc2)sc1C(=O)N(C)C (stereo not drawn) | i | 73.8 | i | nt | i | i
O=C(NCC1(N2CCCCC2)CCCCC1)C1CC(=O)N(c2ccc3c(c2)OCCO3)C1 (stereo not drawn) | i | i | i | i | i | i
CN1/C(=C\C(=S)Nc2ccccc2)C(C)(C)c2ccccc21 | i | 61.2 | i | i | i | i
O=[N+]([O-])c1cc(S(=O)(=O)N2CCCC2)ccc1NCCc1ccccc1 | i | i | 58 | i | i | i
COc1ccc2nc(Nc3nc4cc5c(cc4s3)OCO5)sc2c1 | i | i | 55.3 | i | i | i
O=C(NC(=S)N1CCN(c2ccccc2)CC1)c1ccc(S(=O)(=O)N2CCOCC2)cc1 | nt | nt | nt | i | i | nt
CN1C(=O)/C(=C/c2ccccc2OCc2cccc(F)c2)N(C)C1=S | i | i | 80.2 | i | i | i
OC(COc1ccccc1)CN1CCCC1 (stereo not drawn) | i | i | i | i | i | i
COc1ccccc1OCc1ccc(C(=O)Nc2ccc(Cl)cn2)o1 | i | i | i | i | i | i
COc1ccc2c(=O)c3c(=O)n(Cc4ccco4)c(C(C)C)nc3oc2c1 | i | i | i | i | i | i
Nc1c2c(nc3ccccc13)N(C1CCCCC1)CC2 | i | i | nt | i | i | i
COc1ccc(NC(=S)NC(NC(=O)c2cccc(Cl)c2)C(Cl)(Cl)Cl)c([N+](=O)[O-])c1 (stereo not drawn) | i | i | 93.8 | i | i | i
SMILES | PMI act hi M6P | WT yeast gro inh | L major viab | Rad51 HR inh | Calpain2 inh | PMI act
S=c1[nH]nc(COc2cccc(Cl)c2)n1Cc1ccccc1 | i | 73.3 | i | i | i | i
COc1cccc(CNc2nc3ccccc3n2CCN2CCCCC2)c1 | i | i | i | i | i | i
Cc1cc(N/N=C/c2ccccc2Cl)nc(NCc2ccccc2)n1 | i | i | 86 | i | i | i
N#CC(C#N)=C(Nc1ccc(F)cc1)SCc1cccc(F)c1 | i | i | i | i | i | i
O=C(c1cccs1)C1CCCN(Cc2nc(Cc3ccccc3F)no2)C1 (stereo not drawn) | i | i | 78 | nt | i | i
COCCNCC(O)CON=C1c2ccccc2-c2ccccc21 (stereo not drawn) | i | i | i | i | i | i
Cn1c(/C(C#N)=C/C2CC=CCC2)nc2ccccc21 (stereo not drawn) | i | i | 79 | i | i | i
COc1ccc(Cn2c(O)c(C=Nc3ccc(O)cc3)c3ccccc3c2=O)cc1 | i | 64.5 | 94.1 | i | i | i
Cc1cccc(OCC(=O)NC2CCCc3ccccc32)c1C (stereo not drawn) | i | i | 60.7 | i | i | i
CC(=O)Nc1ccc(N=Nc2ccccc2)cc1 | i | i | i | i | i | i
